Laboratory results reported in ChEMBL document CHEMBL1828560, “Design, synthesis and biological study of pinacolyl boronate-substituted stilbenes as novel lipogenic inhibitors” (Bioorg Med Chem Lett, 2011).
Calls of active or inactive are those of the source. The calls are words filed in the database; no cut-off is given here.

How the values were obtained:
[1] = tested on: HepG2; assay: Inhibition of FAS gene expression in human HepG2 cells at 30 uM after 6 hrs by quantitative RT-PCR; type: functional, cell-based
Summary of the method: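 HepG2 cells grown at 37°C, 5% CO2 in DMEM with 10% FBS, penicillin-streptomycin and 20mM glutamine; compounds at 30μM for 6 hours. Total RNA extracted with Trizol; 2 μg reverse-transcribed to cDNA; FAS transcript quantified by real-time qPCR with cyclophilin B as invariant control. Three independent samples averaged; compared with DMSO.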

[2] = tested on: HepG2; assay: Cytotoxicity against human HepG2 cells; type: cell-based
[3] = tested on: FaO; assay: Inhibition of cholesterol biosynthesis in rat FaO cells at 20 uM after 12 hrs by deuterium enrichment-GC/MS method in presence of 100 nM insulin; type: functional, cell-based
Summary of the method: (§1)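 Rat hepatoma FAO cells, maintained in DMEM with 10% FBS, treated at 20μM for 12 hours with 100 nM insulin. Cells cultured in DMEM containing 10% 2H2O for 18 hours; deuterium incorporation into palmitate or cholesterol measured by GC/MS to give synthesis rate. Averages of three independent samples vs DMSO.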

[4] = species on record: Mus musculus; assay: Toxicity in mouse; type: organism-based; conditions: in vivo
[5] = tested on: FaO; assay: Inhibition of lipogenesis in rat FaO cells assessed as decrease in synthesis rate of palmitate at 20 uM after 12 hrs by deuterium enrichment-GC/MS method in presence of 100 nM insulin; type: functional, cell-based; summary of the method: as §1
[6] = tested on: HepG2; assay: Inhibition of HMGCR gene expression in human HepG2 cells after 6 hrs by measuring mRNA level of HMGCR using quantitative RT-PCR; type: functional, cell-based
Summary of the method: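 HepG2 cells cultured in DMEM plus 10% FBS, penicillin-streptomycin, 20mM glutamine (37°C, 5% CO2), exposed to a series of concentrations for 6 hours. HMGCR mRNA measured by qRT-PCR: Trizol RNA extraction, 2 μg RNA converted to cDNA, real-time PCR normalized to cyclophilin B.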

CC1(C)OB(c2ccc(C=Cc3cc(Cl)cc(Cl)c3)cc2)OC1(C)C (mixture of isomers)
inhibition [1]: Active
Activity [2]: Non-toxic

CC1(C)OB(c2ccc(C=Cc3ccc(O)cc3)cc2)OC1(C)C (mixture of isomers)
inhibition [3]: Active
Activity [4]: Non-toxic
inhibition [1]: Active
Activity [2]: Non-toxic
inhibition [5]: Active
inhibition [6]: Dose-dependent effect

COc1ccc(C=Cc2ccc(B3OC(C)(C)C(C)(C)O3)cc2)cc1 (mixture of isomers)
inhibition [1]: inactive
inhibition [6]: inactive
